{
  "source": "ChEMBL document CHEMBL5252546",
  "about": "“Salutaxel, a Conjugate of Docetaxel and a Muramyl Dipeptide (MDP) Analogue, Acts as Multifunctional Prodrug That Inhibits Tumor Growth and Metastasis” (J Med Chem, 2018)",
  "key": {"[1]": {"test": "Drug metabolism in rat bile assessed as metabolite MDA-205 formation at 4 mg/kg,iv measured after 24 hrs", "type": "ADME, organism-based", "settings": "in vivo"}, "[2]": {"test": "Cmax in male Beagle dog at 2 mg/kg,iv measured upto 24 hrs", "type": "ADME, organism-based, Canis lupus familiaris", "set-up": "dose 2 mg/kg, time < 24 hrs, route iv", "settings": "in vivo", "procedure,_shortened": "(§1)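 Beagle dogs were given a single iv infusion at 1, 2 or 4 mg/kg. Plasma parent drug and released docetaxel were followed over time. Cmax, Tmax, AUC, MRT, t1/2, CL and Vss were reported by sex and for all dogs combined.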"}, "[3]": {"test": "Volume of distribution at steady state in male Beagle dog at 4 mg/kg,iv measured upto 24 hrs", "type": "ADME, organism-based, Canis lupus familiaris", "settings": "in vivo, read-out: Vdss"}, "[4]": {"test": "Plasma protein binding in human plasma incubated for 4 hrs", "type": "ADME, cell-free", "settings": "read-out: PPB (converted)"}, "[5]": {"test": "Cmax in mouse plasma implanted with mouse 4T1 cells at 10 mg/kg,iv measured upto 72 hrs", "type": "ADME, organism-based", "set-up": "dose 10 mg/kg, time < 72 hrs, route iv", "procedure,_shortened": "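BALB/c mice carried 4T1 cells implanted in the mammary fat pad and received a single iv dose of 10 mg/kg. Parent drug and released docetaxel were assayed in plasma and tumor tissue up to 72 h. Parameters came from noncompartmental analysis, n = 6, mean ± SD.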"}, "[6]": {"test": "Volume of distribution at steady state in Beagle dog at 1 mg/kg,iv measured upto 24 hrs", "type": "ADME, organism-based, Canis lupus familiaris", "settings": "in vivo, read-out: Vdss"}, "[7]": {"test": "Drug metabolism in rat feces assessed as metabolite MDA-205 formation at 4 mg/kg,iv measured after 24 hrs", "type": "ADME, organism-based", "settings": "in vivo"}, "NCI-H522": {"system": "NCI-H522", "test": "Antiproliferative activity against human NCI-H522 cells assessed inhibition of cell growth incubated for 72 hrs by SRB assay", "type": "functional, cell-based", "settings": "NCI-H522, 72 h"}, "[8]": {"test": "AUC (0-t) in female rat at 2 mg/kg,iv measured upto 24 hrs", "type": "ADME, organism-based", "set-up": "time < 24 hrs, dose 2 mg/kg, route iv", "settings": "in vivo", "procedure,_shortened": "(§2)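 Single iv dose: rats 2, 4 or 8 mg/kg by intravenous injection; Beagle dogs 1, 2 or 4 mg/kg by intravenous infusion. Plasma concentration–time data were analysed by sex and pooled. Reported parameters: Cmax, Tmax, AUC0−t, AUC0−∞, MRT0−∞, t1/2, CL, Vss, given as mean ± SD.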"}, "[9]": {"test": "AUC (0-infinity) in Beagle dog at 2 mg/kg,iv measured upto 24 hrs", "type": "ADME, organism-based, Canis lupus familiaris", "set-up": "dose 2 mg/kg, time < 24 hrs, route iv", "settings": "in vivo", "procedure,_shortened": "as §2"}, "[10]": {"test": "Clearance in Beagle dog at 4 mg/kg,iv measured upto 24 hrs", "type": "ADME, organism-based, Canis lupus familiaris", "settings": "in vivo", "procedure,_shortened": "as §1"}, "[11]": {"test": "AUC (0-infinity) in male Beagle dog at 2 mg/kg,iv measured upto 24 hrs", "type": "ADME, organism-based, Canis lupus familiaris", "set-up": "time < 24 hrs, dose 2 mg/kg, route iv", "settings": "in vivo", "procedure,_shortened": "as §2"}, "4T1 [12]": {"system": "4T1", "test": "Antitumor activity against mouse 4T1 cells implanted in BALB/c mouse assessed as decrease in spleen MMP2 expression level at 5 to 20 mg/kg,iv administrated once per week for 4 weeks by western blot assay", "type": "functional, organism-based", "settings": "dose 5-20 mg/kg", "procedure,_shortened": "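4T1 fat-pad model in BALB/c mice, iv once weekly for 4 weeks; MMP9, MMP2 and NOD1 in spleen, lung and tumour by western blot, β-actin loading control; bands averaged over five mice per group, representative of two independent experiments.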"}, "Cytochrome P450 2C9": {"target": "Cytochrome P450 2C9 (Homo sapiens, UniProt P11712)", "sequence (P11712 whole entry)": "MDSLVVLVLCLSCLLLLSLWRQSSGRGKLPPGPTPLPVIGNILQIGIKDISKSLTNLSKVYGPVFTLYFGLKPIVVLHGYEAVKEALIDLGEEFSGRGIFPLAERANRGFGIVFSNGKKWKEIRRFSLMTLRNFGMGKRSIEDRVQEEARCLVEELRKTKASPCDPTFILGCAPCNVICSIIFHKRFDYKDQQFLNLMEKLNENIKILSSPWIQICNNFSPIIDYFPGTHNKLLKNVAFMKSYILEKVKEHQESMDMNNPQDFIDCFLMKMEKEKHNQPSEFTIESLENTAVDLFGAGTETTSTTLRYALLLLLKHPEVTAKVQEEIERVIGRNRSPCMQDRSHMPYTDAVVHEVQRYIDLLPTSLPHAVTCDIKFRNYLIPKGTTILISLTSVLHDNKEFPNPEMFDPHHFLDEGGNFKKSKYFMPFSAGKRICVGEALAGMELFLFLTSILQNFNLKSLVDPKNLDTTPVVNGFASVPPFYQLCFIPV", "test": "Inhibition of CYP2C9 in human liver microsomes using probe substrate at 0.1 to 100 uM in presence of NADPH", "type": "ADME, Microsome", "settings": "dose 0.1-100 µM"}, "[13]": {"test": "Toxicity in Beagle dog assessed as erythema at 3 to 18 mg/kg,iv measured upto 24 hrs", "type": "organism-based, Canis lupus familiaris", "settings": "in vivo, dose 3-18 mg/kg"}, "Cytochrome P450 3A4": {"target": "Cytochrome P450 3A4 (Homo sapiens, UniProt P08684)", "sequence (P08684 whole entry)": "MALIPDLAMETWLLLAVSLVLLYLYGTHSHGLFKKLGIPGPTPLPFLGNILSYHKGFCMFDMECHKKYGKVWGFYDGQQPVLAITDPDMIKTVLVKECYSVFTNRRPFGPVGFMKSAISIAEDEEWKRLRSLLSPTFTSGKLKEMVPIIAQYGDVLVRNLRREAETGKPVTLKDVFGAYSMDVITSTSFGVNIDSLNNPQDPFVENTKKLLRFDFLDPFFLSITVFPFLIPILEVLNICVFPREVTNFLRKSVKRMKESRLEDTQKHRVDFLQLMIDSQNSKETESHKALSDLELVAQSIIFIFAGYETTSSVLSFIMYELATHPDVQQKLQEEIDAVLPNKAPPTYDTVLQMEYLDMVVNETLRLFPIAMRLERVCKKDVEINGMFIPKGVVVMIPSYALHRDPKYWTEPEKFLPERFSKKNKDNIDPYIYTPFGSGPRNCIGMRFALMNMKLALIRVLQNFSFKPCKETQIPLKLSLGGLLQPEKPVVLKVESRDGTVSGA", "test": "Inhibition of CYP3A4 in human liver microsomes using probe substrate at 0.1 to 100 uM in presence of NADPH", "type": "ADME, Microsome", "settings": "dose 0.1-100 µM"}, "[14]": {"test": "Stability in mouse plasma assessed as compound remaining at 1 uM incubated for 6 hrs", "type": "ADME, cell-free"}, "[15]": {"test": "Tmax in male Beagle dog at 4 mg/kg,iv measured upto 24 hrs", "type": "ADME, organism-based, Canis lupus familiaris", "settings": "in vivo"}, "4T1 [16]": {"system": "4T1", "test": "Antitumor activity against mouse 4T1 cells xenografted with BALB/c mouse assessed as decrease in tumor weight at 10 mg/kg,iv administrated once per week for 4 weeks", "type": "functional, organism-based", "procedure,_shortened": "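4T1 cells injected into the mammary fat pad of BALB/c mice; iv saline vehicle or 5, 10 or 20 mg/kg once weekly for 4 weeks; body weight, tumour volume, tumour weight, lung metastatic nodule count and metastasis score recorded; n = 10, mean ± SEM, ANOVA and Student's t test.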"}, "[17]": {"test": "AUC (0-t) in male rat at 8 mg/kg,iv measured upto 24 hrs", "type": "ADME, organism-based", "set-up": "time < 24 hrs, dose 8 mg/kg, route iv", "settings": "in vivo", "procedure,_shortened": "as §2"}, "4T1 [18]": {"system": "4T1", "test": "Antitumor activity against mouse 4T1 cells implanted in BALB/c mouse assessed as decrease in serum TIMP-1 level at 20 mg/kg,iv administrated once per week for 4 weeks by ELISA", "type": "functional, organism-based", "procedure,_shortened": "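4T1 fat-pad model in BALB/c mice, iv 5–20 mg/kg once weekly for 4 weeks, with vehicle and naive groups; serum MMP9, TIMP-1, IL-6 and S100A9 measured by mouse ELISA kits.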"}, "[19]": {"test": "MRT in mouse plasma implanted with mouse 4T1 cells at 10 mg/kg,iv measured upto 72 hrs", "type": "ADME, organism-based"}, "[20]": {"test": "Acute toxicity in Beagle dog assessed as lethal dose at iv administration", "type": "organism-based, Canis lupus familiaris", "settings": "in vivo", "procedure,_shortened": "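Acute toxicity after a single intravenous administration. […] In dogs, an approximate lethal dose range was determined.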"}, "[21]": {"test": "Half life in female Beagle dog at 2 mg/kg,iv measured upto 24 hrs", "type": "ADME, organism-based, Canis lupus familiaris", "settings": "in vivo"}, "[22]": {"test": "Toxicity in BALB/c mouse xenografted with human MDA-MB-231 cells assessed as body weight loss at 5.7 mg/kg,iv administrated once per week for 3 weeks", "type": "organism-based", "settings": "in vivo, 504 h", "procedure,_shortened": "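Nude BALB/c nu/nu mice received subcutaneous human tumour cells into the right flank. Dosing started at mean tumour volume of 100–120 mm3, iv once weekly for 3 weeks; the taxane arm was an equimolar control. Body weight and overt side effects were monitored. Mean ± SEM, n = 8.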"}, "[23]": {"test": "Half life in mouse tumor implanted with mouse 4T1 cells at 5.7 mg/kg,iv measured upto 72 hrs", "type": "ADME, organism-based, Neoplasm"}, "4T1 [24]": {"system": "4T1", "test": "Antitumor activity against mouse 4T1 cells implanted in BALB/c mouse assessed as decrease in tumor MMP9 expression level at 5.7 mg/kg,iv administrated once per week for 4 weeks in presence of compound 5b by western blot assay", "type": "functional, organism-based", "procedure,_shortened": "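Tumour-bearing BALB/c mice (4T1 cells into mammary fat pad) given iv saline vehicle or test agents once weekly for 4 weeks. Tumours excised and probed by western blot for MMP9, MMP2 and NOD1, β-actin as loading control. Bands averaged over five mice per group; representative of two independent experiments.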"}, "[25]": {"test": "Drug concentration in plasma of rat at 2.28 mg/kg,iv measured upto 24 hrs", "type": "ADME, organism-based", "settings": "in vivo", "procedure,_shortened": "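Taxane given as a single intravenous dose: 2.28 mg/kg to rats by injection and 1.14 mg/kg to Beagle dogs by infusion. Plasma concentrations were then measured.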"}, "[26]": {"test": "Toxicity in BALB/c mouse xenografted with mouse 4T1 cells assessed as decrease in body weight at 5.7 mg/kg,iv administrated with doxorubicin combination once per week for 4 weeks", "type": "organism-based", "settings": "in vivo, 672 h", "procedure,_shortened": "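4T1 mammary fat-pad model in BALB/c mice. Doxorubicin (4 mg/kg) was given alone or co-administered with the conjugate or its parent taxane, with iv saline vehicle. Readouts were body weight, tumour volume, tumour weight, lung metastatic nodules and lung metastasis score. Mean ± SEM, n = 10; ANOVA and Student's t test.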"}, "[27]": {"test": "Half life in mouse plasma implanted with mouse 4T1 cells at 5.7 mg/kg,iv measured upto 72 hrs", "type": "ADME, organism-based"}},
  "note": "The source made the active and inactive calls. The rule behind the calls is not given here.",
  "data": [
    {"smiles": "CC(=O)O[C@@]12CO[C@@H]1C[C@H](O)[C@@]1(C)C(=O)[C@H](O)C3=C(C)[C@@H](OC(=O)[C@H](OC(=O)CCC(=O)NCCCC[C@H](NC(=O)CC[C@@H](NC(=O)[C@H](C)NC(=O)/C=C/c4ccc(F)cc4Cl)C(N)=O)C(=O)O)[C@@H](NC(=O)OC(C)(C)C)c4ccccc4)C[C@@](O)([C@@H](OC(=O)c4ccccc4)[C@H]21)C3(C)C", "values": [
      {"measurement": "Drug metabolism", "setting": "[1]", "result": "Metabolite_Detected"},
      {"measurement": "Cmax", "setting": "[2]", "result": 10800, "unit": "ng/mL"},
      {"measurement": "Vd", "setting": "[3]", "result": 0.075, "unit": "L/kg"},
      {"measurement": "fraction unbound at 4 h", "setting": "[4]", "result": 0.007},
      {"measurement": "Cmax", "setting": "[5]", "result": 14.7, "unit": "µM"},
      {"measurement": "Vd", "setting": "[6]", "result": 0.169, "unit": "L/kg"},
      {"measurement": "Drug metabolism", "setting": "[7]", "result": "Metabolite_Detected"},
      {"measurement": "IC50", "setting": "NCI-H522", "result": 16.3, "unit": "nM"},
      {"measurement": "AUC(0-t) at 24 h", "setting": "[8]", "result": 4320, "unit": "ng·h/mL"},
      {"measurement": "AUC(0-inf)", "setting": "[9]", "result": 5950, "unit": "ng·h/mL"},
      {"measurement": "clearance", "setting": "[10]", "result": 4.28, "unit": "mL/min/kg"},
      {"measurement": "AUC(0-inf)", "setting": "[11]", "result": 4890, "unit": "ng·h/mL"},
      {"measurement": "Activity", "setting": "4T1 [12]", "result": "inactive"},
      {"measurement": "inhibition (INH)", "setting": "Cytochrome P450 2C9", "result": "Not Active"},
      {"measurement": "Activity", "setting": "[13]", "result": "Toxic"},
      {"measurement": "inhibition (INH)", "setting": "Cytochrome P450 3A4", "result": "Not Active"},
      {"measurement": "Stability", "setting": "[14]", "result": "Stable"},
      {"measurement": "Tmax", "setting": "[15]", "result": 30, "unit": "min"},
      {"measurement": "Activity", "setting": "4T1 [16]", "result": "Active"},
      {"measurement": "AUC(0-t) at 24 h", "setting": "[17]", "result": 52300, "unit": "ng·h/mL"},
      {"measurement": "Activity", "setting": "4T1 [18]", "result": "Active"},
      {"measurement": "MRT", "setting": "[19]", "result": 27, "unit": "min"},
      {"measurement": "LD", "setting": "[20]", "result": 33, "unit": "mg/kg"},
      {"measurement": "half-life", "setting": "[21]", "result": 30.9, "unit": "min"}
    ]},
    {"smiles": "CC(=O)O[C@@]12CO[C@@H]1C[C@H](O)[C@@]1(C)C(=O)[C@H](O)C3=C(C)[C@@H](OC(=O)[C@H](O)[C@@H](NC(=O)OC(C)(C)C)c4ccccc4)C[C@@](O)([C@@H](OC(=O)c4ccccc4)[C@H]21)C3(C)C", "note": "[DOCETAXEL ANHYDROUS]", "values": [
      {"measurement": "Activity", "setting": "[22]", "result": "Non-Toxic"},
      {"measurement": "half-life", "setting": "[23]", "result": 49.1, "unit": "h"},
      {"measurement": "Activity", "setting": "4T1 [24]", "result": "inactive"},
      {"measurement": "Drug uptake", "setting": "[25]", "result": 45, "unit": "%"},
      {"measurement": "Activity", "setting": "[26]", "result": "Toxic"},
      {"measurement": "half-life", "setting": "[27]", "result": 217, "unit": "min"}
    ]}
  ]
}
